In assay [1] the target is RAC-alpha serine/threonine-protein kinase (Homo sapiens, UniProt P31749). Nature of the assay: Inhibition of wild type AKT1 expressed in HEK293 cells assessed as reduction of IGF1-induced GSK3-beta Ser9 phosphorylation treated 20 mins before IGF1 stimulation by immunoblotting. The class given is cell-based. In short, it runs like this:
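Untransfected HEK293 cells carrying endogenous Akt were serum-starved overnight. They were treated with compound for 20 min, then stimulated with 50 ng/ml IGF-1 for 10 min. DMSO stocks were diluted 1:1000. Lysates in Tris pH 7.5/Triton buffer with phosphatase inhibitors were immunoblotted for GSK3β Ser9 and Akt Thr308/Ser473 phosphorylation, read by ECL.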

Assay [2] concerns the target Tyrosine-protein kinase JAK2 (Homo sapiens) (UniProt O60674). Nature of the assay: Inhibition of JAK2 JH1 JH2 domain at 1 uM in presence of 100 uM ATP by Select Screen kinase assay relative to untreated control. In short, it runs like this: (§1)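 Single-concentration profiling at 1 μM against a panel of 220 purified kinases, run as an outsourced SelectScreen kinase profiling service. Activity is expressed as percent inhibition.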

Assay [3] has as its target Dual specificity tyrosine-phosphorylation-regulated kinase 3 (Homo sapiens) (UniProt O43781). The experiment in a line: Inhibition of DYRK3 at 1 uM in presence of 10 uM ATP by Select Screen kinase assay relative to untreated control. Put shortly: (§2)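 Part of a 220-kinase panel of purified kinases, each tested with compound at 1 μM. Percent inhibition was measured in the Invitrogen SelectScreen profiling assay.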

Assay [4] addresses Calcium/calmodulin-dependent protein kinase type 1D (Homo sapiens) (UniProt Q8IU85). Nature of the assay: Inhibition of CAMK1D at 1 uM in presence of 10 uM ATP by Select Screen kinase assay relative to untreated control. Put shortly: (§3)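 Single-point screen at 1 μM against a panel of 220 purified kinases, run by Invitrogen staff as a SelectScreen profiling service. Read-out is percent inhibition of kinase activity.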

Assay [5] deals with Serine/threonine-protein kinase pim-1 (Homo sapiens) (UniProt P11309). Nature of the assay: Inhibition of PIM1 at 1 uM in presence of 10 uM ATP by Select Screen kinase assay relative to untreated control. Put shortly:
(§4)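 Profiling panel of 220 purified kinases (SelectScreen), each compound tested at 1 μM. Read-out is percent inhibition of kinase activity.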

The target in assay [6] is Mitogen-activated protein kinase kinase kinase kinase 2 (Homo sapiens) (UniProt Q12851). The experiment in a line: Inhibition of MAP4K2 at 1 uM in presence of 10 uM ATP by Select Screen kinase assay relative to untreated control.
Assay [7] addresses Serine/threonine-protein kinase 3 (Homo sapiens) (UniProt Q13188). The experiment in a line: Inhibition of STK3 at 1 uM in presence of 10 uM ATP by Select Screen kinase assay relative to untreated control.
The test system of assay [8] is Mast/stem cell growth factor receptor Kit (Homo sapiens), P10721 [T670I]. Nature of the assay: Inhibition of KIT T670I mutant at 1 uM in presence of 10 uM ATP by Select Screen kinase assay relative to untreated control. In short, it runs like this:
as §1

Assay [9] deals with Serine/threonine-protein kinase PAK 6 (Homo sapiens) (UniProt Q9NQU5). The experiment in a line: Inhibition of PAK6 at 1 uM in presence of 10 uM ATP by Select Screen kinase assay relative to untreated control.
Assay [10] deals with Casein kinase II subunit alpha (Homo sapiens) (UniProt P68400). The experiment in a line: Inhibition of CSNK2A1 at 1 uM in presence of 10 uM ATP by Select Screen kinase assay relative to untreated control. Put shortly: as §2
Assay [11] addresses Proto-oncogene tyrosine-protein kinase receptor Ret (Homo sapiens) (UniProt P07949). Nature of the assay: Inhibition of RET at 1 uM in presence of 100 uM ATP by Select Screen kinase assay relative to untreated control. Put shortly:
as §4

For assay [12], the target named is Ribosomal protein S6 kinase alpha-4 (Homo sapiens) (UniProt O75676). Nature of the assay: Inhibition of RPS6KA4 at 1 uM in presence of 10 uM ATP by Select Screen kinase assay relative to untreated control.
Sequence of Ribosomal protein S6 kinase alpha-4 (Homo sapiens) (O75676 whole entry, looked up): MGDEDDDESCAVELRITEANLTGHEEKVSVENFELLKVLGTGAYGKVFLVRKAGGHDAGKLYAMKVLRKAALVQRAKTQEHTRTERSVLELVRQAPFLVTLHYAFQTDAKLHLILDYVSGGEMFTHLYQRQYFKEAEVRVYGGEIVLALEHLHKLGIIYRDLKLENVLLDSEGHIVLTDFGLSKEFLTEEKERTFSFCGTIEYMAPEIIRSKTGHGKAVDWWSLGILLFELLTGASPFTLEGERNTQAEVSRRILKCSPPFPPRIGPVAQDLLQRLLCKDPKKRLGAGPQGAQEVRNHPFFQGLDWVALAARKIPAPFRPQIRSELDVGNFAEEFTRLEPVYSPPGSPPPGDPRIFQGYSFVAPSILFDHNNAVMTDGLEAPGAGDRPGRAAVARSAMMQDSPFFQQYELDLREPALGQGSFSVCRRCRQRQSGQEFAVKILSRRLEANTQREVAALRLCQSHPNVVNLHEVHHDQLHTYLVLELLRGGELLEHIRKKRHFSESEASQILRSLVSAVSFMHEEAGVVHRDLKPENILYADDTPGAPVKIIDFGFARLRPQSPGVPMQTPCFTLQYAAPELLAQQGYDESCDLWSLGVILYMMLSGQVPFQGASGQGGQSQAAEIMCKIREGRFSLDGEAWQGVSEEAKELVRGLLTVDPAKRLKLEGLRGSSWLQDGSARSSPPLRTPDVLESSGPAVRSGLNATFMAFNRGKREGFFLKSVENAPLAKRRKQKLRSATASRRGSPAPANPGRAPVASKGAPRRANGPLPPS
In assay [13] the target is Aurora kinase B (Homo sapiens) (UniProt Q96GD4). The experiment in a line: Inhibition of AURKB at 1 uM in presence of 10 uM ATP by Select Screen kinase assay relative to untreated control.
Sequence of Aurora kinase B (Homo sapiens) (Q96GD4 whole entry, looked up): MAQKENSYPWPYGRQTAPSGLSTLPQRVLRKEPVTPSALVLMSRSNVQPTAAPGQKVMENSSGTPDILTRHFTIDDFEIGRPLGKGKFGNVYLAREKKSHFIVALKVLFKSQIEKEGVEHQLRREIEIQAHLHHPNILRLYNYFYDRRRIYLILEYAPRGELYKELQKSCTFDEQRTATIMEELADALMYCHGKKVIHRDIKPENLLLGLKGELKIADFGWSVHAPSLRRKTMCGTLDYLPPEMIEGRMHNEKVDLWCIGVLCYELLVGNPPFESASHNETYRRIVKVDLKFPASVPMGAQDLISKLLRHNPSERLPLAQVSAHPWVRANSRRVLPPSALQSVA
Assay [14] addresses Calcium/calmodulin-dependent protein kinase type IV (Homo sapiens) (UniProt Q16566). The experiment in a line: Inhibition of CAMK4 at 1 uM in presence of 10 uM ATP by Select Screen kinase assay relative to untreated control. In short, it runs like this: as §3
Assay [15] has as its target Casein kinase II subunit alpha' (Homo sapiens) (UniProt P19784). The experiment in a line: Inhibition of CSNK2A2 at 1 uM in presence of 10 uM ATP by Select Screen kinase assay relative to untreated control. In short, it runs like this:
as §2

The target of assay [16] is Ephrin type-B receptor 4 (Homo sapiens) (UniProt P54760). The experiment in a line: Inhibition of EPHB4 at 1 uM in presence of 10 uM ATP by Select Screen kinase assay relative to untreated control. Put shortly:
as §3

The target in assay [17] is Dual specificity tyrosine-phosphorylation-regulated kinase 4 (Homo sapiens) (UniProt Q9NR20). Nature of the assay: Inhibition of DYRK4 at 1 uM in presence of 10 uM ATP by Select Screen kinase assay relative to untreated control. In short, it runs like this: as §4
Sequence of Dual specificity tyrosine-phosphorylation-regulated kinase 4 (Homo sapiens) (Q9NR20 whole entry): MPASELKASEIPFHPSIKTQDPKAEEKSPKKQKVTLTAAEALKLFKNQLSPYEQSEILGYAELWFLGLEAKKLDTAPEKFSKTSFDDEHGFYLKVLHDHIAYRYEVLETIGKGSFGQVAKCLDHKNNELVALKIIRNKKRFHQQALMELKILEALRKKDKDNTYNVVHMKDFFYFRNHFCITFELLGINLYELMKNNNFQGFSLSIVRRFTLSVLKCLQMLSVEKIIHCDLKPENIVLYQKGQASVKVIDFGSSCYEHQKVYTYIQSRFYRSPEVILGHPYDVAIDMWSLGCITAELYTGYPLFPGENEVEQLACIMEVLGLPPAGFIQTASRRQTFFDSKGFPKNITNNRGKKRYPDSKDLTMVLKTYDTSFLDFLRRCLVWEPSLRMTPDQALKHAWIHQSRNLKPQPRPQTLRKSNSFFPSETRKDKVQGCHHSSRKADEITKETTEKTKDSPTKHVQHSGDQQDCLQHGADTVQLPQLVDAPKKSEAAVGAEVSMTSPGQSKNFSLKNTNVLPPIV
Assay [18] addresses Vascular endothelial growth factor receptor 2 (Homo sapiens) (UniProt P35968). Nature of the assay: Inhibition of KDR at 1 uM in presence of 10 uM ATP by Select Screen kinase assay relative to untreated control. Put shortly: as §1
In assay [19] the target is Ribosomal protein S6 kinase alpha-2 (Homo sapiens) (UniProt Q15349). Nature of the assay: Inhibition of RPS6KA2 at 1 uM in presence of 10 uM ATP by Select Screen kinase assay relative to untreated control.
Sequence of Ribosomal protein S6 kinase alpha-2 (Homo sapiens) (Q15349 whole entry): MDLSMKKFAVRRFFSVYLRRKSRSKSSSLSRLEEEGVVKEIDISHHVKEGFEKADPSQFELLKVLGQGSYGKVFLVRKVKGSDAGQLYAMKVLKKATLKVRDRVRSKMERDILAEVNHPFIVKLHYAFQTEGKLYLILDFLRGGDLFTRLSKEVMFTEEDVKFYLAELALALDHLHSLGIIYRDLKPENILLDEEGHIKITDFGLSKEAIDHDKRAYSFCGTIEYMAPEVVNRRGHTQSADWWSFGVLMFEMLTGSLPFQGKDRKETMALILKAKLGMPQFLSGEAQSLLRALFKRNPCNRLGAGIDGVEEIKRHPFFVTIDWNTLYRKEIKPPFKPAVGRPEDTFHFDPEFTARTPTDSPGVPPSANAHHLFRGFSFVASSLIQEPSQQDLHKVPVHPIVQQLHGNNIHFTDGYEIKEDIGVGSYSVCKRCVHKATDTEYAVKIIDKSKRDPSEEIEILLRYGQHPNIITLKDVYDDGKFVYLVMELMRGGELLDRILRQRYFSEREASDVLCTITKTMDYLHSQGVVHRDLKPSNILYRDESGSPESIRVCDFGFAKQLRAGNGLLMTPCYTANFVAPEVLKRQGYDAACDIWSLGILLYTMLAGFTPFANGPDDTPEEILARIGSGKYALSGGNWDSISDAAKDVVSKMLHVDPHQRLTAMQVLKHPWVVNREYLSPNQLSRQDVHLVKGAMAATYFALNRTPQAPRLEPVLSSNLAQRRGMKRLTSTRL
Assay [20] has as its target Serine/threonine-protein kinase Sgk1 (Homo sapiens) (UniProt O00141). Nature of the assay: Inhibition of SGK at 1 uM in presence of 10 uM ATP by Select Screen kinase assay relative to untreated control.
Assay [21] addresses RAC-beta serine/threonine-protein kinase (Homo sapiens) (UniProt P31751). The experiment in a line: Inhibition of AKT2 at 1 uM in presence of 10 uM ATP by Select Screen kinase assay relative to untreated control. In short, it runs like this: as §3
Assay [22] addresses Serine/threonine-protein kinase D1 (Homo sapiens) (UniProt Q15139). Nature of the assay: Inhibition of PRKD1 at 1 uM in presence of 10 uM ATP by Select Screen kinase assay relative to untreated control.
Assay [23] has as its target Dual specificity tyrosine-phosphorylation-regulated kinase 1B (Homo sapiens) (UniProt Q9Y463). The experiment in a line: Inhibition of DYRK1B at 1 uM in presence of 10 uM ATP by Select Screen kinase assay relative to untreated control. In short, it runs like this:
as §2

In assay [24] the target is Protein kinase C epsilon type (Homo sapiens) (UniProt Q02156). Nature of the assay: Inhibition of PKCE at 1 uM in presence of 10 uM ATP by Select Screen kinase assay relative to untreated control.
Assay [25] concerns the target cAMP-dependent protein kinase catalytic subunit alpha (Homo sapiens) (UniProt P17612). Nature of the assay: Inhibition of PRKACA (PKA) at 1 uM in presence of 10 uM ATP by Select Screen kinase assay relative to untreated control.
Assay [26] has as its target Mitogen-activated protein kinase kinase kinase kinase 4 (Homo sapiens) (UniProt O95819). Nature of the assay: Inhibition of MAP4K4 at 1 uM in presence of 10 uM ATP by Select Screen kinase assay relative to untreated control.

The record followed here is ChEMBL document CHEMBL1250448, “Inhibitor hijacking of Akt activation” (Nat Chem Biol, 2009).

SMILES strings stand for the structures. Calls of active or inactive are those of the source. The rule behind the calls is not given here.

Usually inhibition stands for the drop in the measured response relative to a control, in per cent.

Sequence of Mast/stem cell growth factor receptor Kit (Homo sapiens), P10721 [T670I] (P10721 whole entry T670I): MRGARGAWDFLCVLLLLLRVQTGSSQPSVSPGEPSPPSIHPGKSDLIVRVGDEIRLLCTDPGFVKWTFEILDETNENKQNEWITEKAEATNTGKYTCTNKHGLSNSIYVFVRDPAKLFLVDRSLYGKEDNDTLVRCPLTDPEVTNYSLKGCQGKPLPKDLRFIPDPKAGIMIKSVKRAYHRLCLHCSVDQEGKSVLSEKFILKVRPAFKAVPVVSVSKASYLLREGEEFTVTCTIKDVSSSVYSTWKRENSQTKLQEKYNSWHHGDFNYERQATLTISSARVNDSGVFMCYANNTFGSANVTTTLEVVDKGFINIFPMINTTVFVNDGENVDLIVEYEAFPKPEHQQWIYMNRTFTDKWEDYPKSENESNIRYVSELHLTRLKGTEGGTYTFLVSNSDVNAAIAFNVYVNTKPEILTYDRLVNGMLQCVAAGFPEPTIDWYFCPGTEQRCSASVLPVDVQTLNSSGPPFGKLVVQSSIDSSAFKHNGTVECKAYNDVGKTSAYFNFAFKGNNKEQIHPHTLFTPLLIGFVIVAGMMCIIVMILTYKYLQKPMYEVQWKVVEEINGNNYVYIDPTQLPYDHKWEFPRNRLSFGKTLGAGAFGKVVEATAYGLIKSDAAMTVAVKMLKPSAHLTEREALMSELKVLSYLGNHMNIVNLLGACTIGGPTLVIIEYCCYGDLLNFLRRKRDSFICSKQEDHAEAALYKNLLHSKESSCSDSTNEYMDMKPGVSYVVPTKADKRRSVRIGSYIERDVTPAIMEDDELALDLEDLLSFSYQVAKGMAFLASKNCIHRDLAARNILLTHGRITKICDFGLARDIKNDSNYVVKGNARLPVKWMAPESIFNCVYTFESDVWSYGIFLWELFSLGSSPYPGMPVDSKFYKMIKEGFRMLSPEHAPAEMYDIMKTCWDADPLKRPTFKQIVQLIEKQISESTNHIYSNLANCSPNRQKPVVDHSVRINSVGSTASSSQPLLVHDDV
Sequence of Casein kinase II subunit alpha' (Homo sapiens) (P19784 whole entry, looked up): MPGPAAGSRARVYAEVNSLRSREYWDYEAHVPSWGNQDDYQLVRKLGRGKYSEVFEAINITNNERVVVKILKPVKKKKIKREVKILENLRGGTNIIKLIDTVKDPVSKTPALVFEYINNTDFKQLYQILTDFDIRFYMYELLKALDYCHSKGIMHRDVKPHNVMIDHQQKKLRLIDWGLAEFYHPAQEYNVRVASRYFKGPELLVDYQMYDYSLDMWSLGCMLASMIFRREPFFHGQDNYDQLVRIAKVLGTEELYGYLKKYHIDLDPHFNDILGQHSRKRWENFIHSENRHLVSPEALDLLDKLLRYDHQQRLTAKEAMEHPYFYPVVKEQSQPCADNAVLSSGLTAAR
Sequence of Dual specificity tyrosine-phosphorylation-regulated kinase 1B (Homo sapiens) (Q9Y463 whole entry, looked up): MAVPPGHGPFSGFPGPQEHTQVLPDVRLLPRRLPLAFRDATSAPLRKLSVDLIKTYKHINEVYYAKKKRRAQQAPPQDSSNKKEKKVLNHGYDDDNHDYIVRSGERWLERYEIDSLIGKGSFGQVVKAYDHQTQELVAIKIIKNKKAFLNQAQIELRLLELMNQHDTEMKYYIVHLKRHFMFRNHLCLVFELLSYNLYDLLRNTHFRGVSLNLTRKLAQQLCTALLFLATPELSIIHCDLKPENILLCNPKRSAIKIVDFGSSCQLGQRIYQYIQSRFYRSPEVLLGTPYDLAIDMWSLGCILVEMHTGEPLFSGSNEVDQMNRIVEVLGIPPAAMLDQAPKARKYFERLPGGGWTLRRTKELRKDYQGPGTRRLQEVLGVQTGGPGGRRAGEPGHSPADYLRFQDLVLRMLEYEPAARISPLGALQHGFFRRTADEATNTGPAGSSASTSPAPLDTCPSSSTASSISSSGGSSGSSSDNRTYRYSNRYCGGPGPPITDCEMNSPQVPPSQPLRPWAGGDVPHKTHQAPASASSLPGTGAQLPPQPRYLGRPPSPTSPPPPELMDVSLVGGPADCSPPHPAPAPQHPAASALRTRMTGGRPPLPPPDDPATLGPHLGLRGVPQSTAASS
Sequence of Serine/threonine-protein kinase pim-1 (Homo sapiens) (P11309 whole entry, looked up): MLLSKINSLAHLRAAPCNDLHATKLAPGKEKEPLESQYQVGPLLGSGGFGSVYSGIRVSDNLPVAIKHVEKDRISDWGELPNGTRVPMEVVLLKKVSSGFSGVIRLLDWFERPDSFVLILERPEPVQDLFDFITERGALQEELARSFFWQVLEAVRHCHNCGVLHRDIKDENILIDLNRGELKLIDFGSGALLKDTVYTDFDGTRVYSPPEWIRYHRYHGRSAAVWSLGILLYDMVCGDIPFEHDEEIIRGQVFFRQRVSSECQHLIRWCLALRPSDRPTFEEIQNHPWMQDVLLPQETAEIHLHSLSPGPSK
Sequence of Calcium/calmodulin-dependent protein kinase type 1D (Homo sapiens) (Q8IU85 whole entry, looked up): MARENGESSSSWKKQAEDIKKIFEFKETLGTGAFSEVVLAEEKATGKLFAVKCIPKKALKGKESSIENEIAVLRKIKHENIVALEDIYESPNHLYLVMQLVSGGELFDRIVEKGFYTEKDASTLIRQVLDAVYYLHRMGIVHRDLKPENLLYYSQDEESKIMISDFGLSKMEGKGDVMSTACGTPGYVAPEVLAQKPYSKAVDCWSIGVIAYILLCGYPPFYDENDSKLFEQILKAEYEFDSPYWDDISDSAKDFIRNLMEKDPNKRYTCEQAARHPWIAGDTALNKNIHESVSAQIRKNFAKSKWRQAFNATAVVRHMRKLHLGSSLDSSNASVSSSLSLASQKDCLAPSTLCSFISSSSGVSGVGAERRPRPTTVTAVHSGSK

In the case of `CCCc1cc(-c2cncc(OC[C@@H](N)Cc3c[nH]c4ccccc34)c2)cc2c(C)n[nH]c12`, in [1], the inhibition result is “inactive”.
Consider `COc1ccccc1N1CCN(c2ncnc3[nH]nc(Br)c23)CC1`, for which the inhibition in assay [2] stood at 0%; in [3], 69%; in assay [4], 24%; in [5] it was 20%; in [6] it was 18%; in assay [7], 9%. For the same compound, the inhibition came out at 11% in [8]; 5% in assay [9]; 18% in assay [10]; 41% in assay [11]; 90% in [12]; 20% in assay [13]. Besides, the inhibition in [14] turned out to be 0%; in assay [15], 27%; in [16], 11%; in assay [17] it was 3%; in [18], 52%; in assay [19], 55%. The inhibition in [20] came to 13%; in assay [21], 12%; in assay [22] it was 5%; in assay [23], 43%; in assay [24], 13%; in assay [25], 48%. Moreover, the inhibition in assay [26] worked out at 73%.
With `O=C(NCCCNc1nc(Nc2cccc(NC(=O)N3CCCC3)c2)ncc1I)c1cccs1`, the inhibition in assay [2] came out at 97%; in assay [3] it was 50%; in assay [4] it was 14%; in [5], 9%; in [6], 97%; in assay [7] it was 21%. In addition, the inhibition was found to be 29% in [8]; 11% in assay [9]; 16% in assay [10]; 87% in assay [11]; 75% in [12]; 103% in [13]. Besides, the inhibition in assay [14] stood at 8%; in [15], 26%; in assay [16], 8%; in assay [17], 2%; in assay [18], 79%; in assay [19] it was 63%. Also, the inhibition came out at 53% in assay [20]; 9% in assay [21]; 71% in assay [22]; 26% in assay [23]; 47% in assay [24]; 28% in assay [25]. Also, the inhibition in [26] was determined as 39%.
For the compound `Cc1n[nH]c2ccc(-c3cncc(OC[C@@H](N)Cc4c[nH]c5ccccc45)c3)cc12`, the inhibition in [8] came out at 0%. Moreover, in assay [1], the inhibition result was “Active”.
